Rows were chosen to be rich in hits. Some 1.1% of all compounds tested hit in one or more screens of this group.
CAL PDZ FP-1 = CAL PDZ peptide-binding inhibitors, primary screen, biochemical, fluorescence polarization, Cer-tagged CAL PDZ, HTS; hit rate 0.02% among 330,000; inhibition, % at 20 µM; Golgi-associated PDZ and coiled-coil motif-containing protein (Homo sapiens), Q9HD26; purified CAL PDZ, TMR-peptide fluorescence polarization, 1 h; AID 504414, 2011;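 active means highest replicate inhibition of at least 40%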
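Read-out basis: mP drop reported as inhibition | Assay system: Tagged CAL PDZ protein CerCALP, purified | Benchmarks: Unlabelled peptide for full inhibition, DMSO wells as neutral | Schedule: 1 h incubation at room temperature before polarization reading | Buffer or medium: Sodium phosphate/NaCl buffer pH 7.4 with TCEP, IgG, Thesit | Doses: Single point, 20 µM | Measured by: Fluorescence polarization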
C-LANA FP = inhibitors of KSHV C-LANA binding to DNA, primary screen, biochemical, fluorescence polarization, FAM-LBS DNA, MBP-C-LANA, single point; Kaposi's sarcoma herpesvirus LANA C-terminal domain (residues 932-1162) DNA binding; inhibition, % at 9 µM; hit rate 0.078% among 340,000;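 active means highest replicate inhibition at or above 60% at 9 µM, even if other replicates fall short; inactive means all replicates below 60% inhibition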
Keap1 Nrf2 FP = Keap1-Nrf2 protein-protein interaction inhibitors, primary screen, biochemical, fluorescence polarization, single point; inhibition, % at 9.4 µM; Keap1 Kelch-Nrf2 peptide fluorescence polarization, 1536-well; Kelch-like ECH-associated protein 1 (Homo sapiens), Q14145; hit rate 0.15% among 340,000; AID 504523, 2011; in the data active means inhibition above about 12%;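 further: human Keap1 Kelch domain with fluorescein labeled Nrf2 9mer peptide probe; higher means more block of Keap1 binding to Nrf2 peptide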
Target sequence (Q14145 whole entry, looked up, the tested form may be a part): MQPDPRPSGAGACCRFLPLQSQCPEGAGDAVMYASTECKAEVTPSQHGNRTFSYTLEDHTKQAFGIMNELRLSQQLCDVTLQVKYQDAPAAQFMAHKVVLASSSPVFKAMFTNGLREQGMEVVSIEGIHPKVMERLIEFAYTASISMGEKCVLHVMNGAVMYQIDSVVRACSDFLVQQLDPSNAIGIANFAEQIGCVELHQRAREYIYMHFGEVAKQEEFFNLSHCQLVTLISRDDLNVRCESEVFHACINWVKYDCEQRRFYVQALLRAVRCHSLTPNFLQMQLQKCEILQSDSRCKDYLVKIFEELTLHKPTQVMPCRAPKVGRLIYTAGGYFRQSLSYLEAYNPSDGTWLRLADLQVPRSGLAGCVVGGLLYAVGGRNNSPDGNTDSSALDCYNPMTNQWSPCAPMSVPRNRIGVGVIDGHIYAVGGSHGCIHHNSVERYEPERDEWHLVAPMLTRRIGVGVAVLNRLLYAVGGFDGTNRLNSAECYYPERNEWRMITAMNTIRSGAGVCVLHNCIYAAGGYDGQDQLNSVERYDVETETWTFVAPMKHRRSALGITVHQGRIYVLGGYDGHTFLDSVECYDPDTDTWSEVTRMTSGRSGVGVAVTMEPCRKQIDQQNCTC
CAL PDZ FP-2 = untagged CAL PDZ binding inhibitors, primary screen, biochemical, fluorescence polarization, HTS; Golgi-associated PDZ and coiled-coil motif-containing protein (Homo sapiens), Q9HD26; purified CAL PDZ, TMR-peptide fluorescence polarization, 1 h; inhibition, % at 24.9 µM; hit rate 0.92% among 300,000; AID 602252, 2012;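 active means mean inhibition of at least 30% with at least half of replicates also reaching 30%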
miR-122 sensor = miR-122 Renilla sensor signal increase in Huh7, primary screen, miR-122 inhibitor project, cell-based, single point, plate reader | Huh7 miR-122 Renilla luciferase sensor, 48 h; neutral wells = 0, positive control = 100 | activation (reporter increase), % at 12.5 µM | hit rate 0.3% among 340,000;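 active means mean replicate activation score at least 90 and every replicate individually at or above 90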;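 further: higher luciferase means less miR-122 activity so hits act as miR-122 inhibitors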
Hits are given with their value; – = inactive; · = not tested or not shown; + = active, no number; ! = not confirmed by another sample.

SMILES	CAL PDZ FP-1	C-LANA FP	Keap1 Nrf2 FP	CAL PDZ FP-2	miR-122 sensor
Cc1noc(C)c1S(=O)(=O)N(C)C[C@@H]1Oc2c(NC(=O)C3CC3)cccc2C(=O)N([C@@H](C)CO)C[C@@H]1C	·	·	·	·	–
C[C@@H]1CN([C@H](C)CO)S(=O)(=O)c2ccc(-c3cccnc3)cc2O[C@@H]1CN(C)C(=O)C1CCC1	·	·	·	·	–
C[C@@H]1CCCCO[C@H](CN(C)S(=O)(=O)c2ccccc2)[C@H](C)CN([C@@H](C)CO)C(=O)c2cc(NS(=O)(=O)c3cn(C)cn3)ccc2O1	·	·	·	·	–
O=C(Nc1ccccc1N1CCOCC1)c1ccc(Cl)c(S(=O)(=O)NCc2ccco2)c1	–	–	–	91	·
COC(=O)c1sccc1NC(=S)N1CCN(C)CC1	–	–	–	+	·
CC1=CC2=NC(=O)/C(=C\c3cccn3CCOc3ccccc3C)C(=N)N2O1	–	–	–	–	147
CCCS(=O)(=O)c1nc(S(=O)(=O)c2ccc(C)cc2)c(N2CCC3(CC2)OCCO3)s1	–	–	–	57	–
CCCC#Cc1ccc([C@H]2[C@@H](CO)N3CCCCN(C(=O)NC4CCCC4)C[C@H]23)cc1	·	·	·	·	–
COc1cc(NC(=S)Nc2ccccn2)cc(OC)c1	–	–	–	44	·
OCC1OC(n2cnc3c(NCc4ccccc4O)ncnc32)C(O)C1O (configuration not stated)	–	–	–	–	572
CCNC(=O)C[C@H]1CC[C@H]2[C@@H](COC[C@H](O)CN2C(=O)Nc2cccc(OC)c2)O1	·	·	·	·	–
Cc1ccc2cc(C(c3nnnn3Cc3ccccc3)N3CCc4ccccc43)c(=O)[nH]c2c1C (configuration not stated)	–	–	–	81.1	–
CCCN(Cc1ccccc1)C(=S)Nc1ccc(C(C)=O)cc1	–	–	–	–	–
Cc1[nH]c(=S)[nH]c(=O)c1Cc1c(O)ccc2ccccc12	–	–	–	–	134
O=C(NNC(=O)C1CCC1)c1ccc(Br)cc1	–	–	–	50.1	·
Cc1ccc(NS(=O)(=O)c2cccc(C(=O)NC3CCN(Cc4ccccc4)CC3)c2)cc1	–	–	–	89.0	·
COc1cccc(NC(=O)N(C)C[C@H]2Oc3ncc(C4=CCCCC4)cc3C(=O)N([C@H](C)CO)C[C@@H]2C)c1	·	·	·	·	–
CNC[C@H]1Oc2ccc(NS(=O)(=O)c3ccc(Cl)cc3)cc2CC(=O)N([C@@H](C)CO)C[C@@H]1C	·	·	·	·	–
C[C@@H]1CCCCO[C@H](CN(C)CC2CCCCC2)[C@H](C)CN([C@H](C)CO)C(=O)c2cc(NS(=O)(=O)c3cccs3)ccc2O1	·	·	·	·	–
COc1ccc(C2(c3ccc(OC)cc3)NC(=O)N(CC(=O)Nc3ccc(OC)c(OC)c3)C2=O)cc1	–	–	–	51	–
O=[N+]([O-])/C(C=Nc1ccccc1O)=C\Nc1ccccc1O	–	–	–	35	–
Cc1cc(C)c(S(=O)(=O)NC2CCN(Cc3ccccc3)CC2)c(C)c1	–	–	–	–	–
CC(C)CC1NC(=O)N(CC(=O)N(C)C2CCCCC2)C1=O (configuration not stated)	–	–	–	108	–
CN1CCC(C2(O)c3ccccc3CSc3sccc32)CC1 (configuration not stated)	·	–	–	110	–
Cc1ccc(C(=O)CSc2nnc(C3CC3)n2C2CC2)s1	–	–	–	63.0	–
SMILES	CAL PDZ FP-1	C-LANA FP	Keap1 Nrf2 FP	CAL PDZ FP-2	miR-122 sensor
COc1ccc(OC)c(NC(=O)COC(=O)CNC(=O)c2ccc(OC)c(OC)c2)c1	–	–	–	–	–
Cc1ccc(Nc2nc3ccccc3n3cnnc23)cc1C	–	–	–	–	–
CCOC(=O)c1cnc2nc(Cc3ccccc3)[nH]n2c1=O	–	–	–	·	–
Cc1nn(-c2ccccc2)c2c1C(c1ccc(F)cc1F)C(C#N)=C(N)O2 (configuration not stated)	–	–	–	30.1	–
C[C@@H]1CN([C@H](C)CO)C(=O)c2cc(NC(=O)CCC(F)(F)F)ccc2O[C@@H]1CN(C)S(=O)(=O)c1ccccc1	·	·	·	·	–
O=C(O)C[C@H]1C[C@H]2c3cc(NC(=O)Nc4ccccc4F)ccc3O[C@H]2[C@@H](CO)O1	·	·	·	·	–
COc1cccc(S(=O)(=O)Nc2ccc3c(c2)[C@@H]2C[C@@H](CC(=O)N[C@@H](C)c4ccccc4)O[C@H](CO)[C@@H]2O3)c1	·	·	·	·	–
C[C@H]1CN([C@@H](C)CO)C(=O)c2cc(C3=CCCCC3)cnc2O[C@H]1CN(C)C(=O)Nc1ccccc1	·	·	·	·	–
CC1CCC(C(C)C)C(OCC(O)CNC(C)c2ccccc2)C1 (configuration not stated)	–	–	–	–	·
COc1ccc(NC(=O)N(C)C[C@@H]2OCCCC[C@@H](C)Oc3ccc(NS(C)(=O)=O)cc3C(=O)N([C@H](C)CO)C[C@H]2C)cc1	·	·	·	·	–
C[C@H]1c2cccc(O)c2C(O)=C2C(=O)[C@]3(O)C(O)=C(C(N)=O)C(=O)[C@@H](N(C)C)C3[C@@H](O)C21 (some centres not stated)	–	–	–	–	–
CN(C)CCCNc1cc(O)c2ncccc2c1	–	–	22.4	–	–
COc1cc(C)c(S(=O)(=O)NOCc2ccc([N+](=O)[O-])cc2)c(C)c1C	–	–	–	–	323
C[C@@H]1CCCCO[C@H](CN(C)Cc2ccccc2)[C@H](C)CN([C@H](C)CO)C(=O)c2cc(NC(=O)c3ccccc3)ccc2O1	·	·	·	·	–
O=C(O)Cn1c(-c2ccccc2)cc2ccccc21	–	–	–	62	–
O=[N+]([O-])c1ccc(NN=Cc2ccccc2O)nc1	–	–	–	42.0	–
CC1CCCN(C(=O)Cn2nnc(-c3cccnc3)n2)C1 (configuration not stated)	–	–	–	–	91.4
CC1(C)CC(=O)N(c2ccc(Cl)cc2Cl)C(=O)C1	–	–	–	61	–
Cc1ccc(C(=O)NC(=S)NCC(=O)c2ccccc2)cc1	·	–	–	33	–
Cc1ccc(-n2nc3c(c2NC(=O)c2ccco2)CS(=O)(=O)C3)cc1	–	–	–	–	–
NC(=O)C1=CC2C3C=CC2(O)C(=O)OC3O1 (configuration not stated)	–	–	–	–	136
C=C(C)C(=O)Nc1cccc(C2=NOC3(C2)C[C@@H](C(N)=O)N(C(=O)C2(C)CC2)C3)c1 (some centres not stated)	–	105.2	–	–	–
Cc1ccc(C)c(N(CC(=O)N2CCCCCC2)S(C)(=O)=O)c1	–	–	–	·	–
Cc1ccc2cccc(OCc3cccc([N+](=O)[O-])c3)c2n1	·	–	–	61	–
COc1ccc(-[n+]2c(C)cc(/C=C3\Sc4ccccc4N3C)cc2C)cc1	–	–	–	–	·
CO[C@H]1CN(C)C(=O)c2cc(NC(C)=O)ccc2OC[C@H](C)N(CC2CCCCC2)C[C@@H]1C	·	·	·	·	–
